Measurements published in ChEMBL document CHEMBL1135624, “Parallel synthesis of potent, pyrazole-based inhibitors of Helicobacter pylori dihydroorotate dehydrogenase” (J Med Chem, 2002).
Converted amounts (≈) assume the structure as drawn.

How the values were obtained:
[1] = biological target: Dihydroorotate dehydrogenase (quinone), mitochondrial (Homo sapiens, UniProt Q02127); assay: Inhibition of human dihydroorotate dehydrogenase (DHODase)
Helicobacter pylori [2] = assay: Minimum Inhibitory concentration against Helicobacter pylori; assay type: functional
Outline: (§1)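 Whole-cell antimicrobial MIC against a reference American Type Culture Collection *H. pylori* strain, reported in μg/mL.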

Helicobacter pylori [3] = assay: Minimum inhibitory concentration measured against compound 13 resistant Helicobacter pylori isolate; assay type: functional
Outline: (§2)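 Spontaneously resistant H. pylori mutants were isolated by plating cells on the selecting pyrazole, with the same method for each of the two selecting agents. Each resistant isolate was then tested for MIC against the pyrazole not used to select it, as a cross-resistance check.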

Helicobacter pylori [4] = assay: Minimum inhibitory concentration measured against compound 1 resistant Helicobacter pylori isolate; assay type: functional; outline: as §2
[5] = Minimum inhibitory concentration measured against wild type.; assay type: functional; conditions: Helicobacter pylori; outline: as §1

Chain of Dihydroorotate dehydrogenase (quinone), mitochondrial (Q02127 whole entry): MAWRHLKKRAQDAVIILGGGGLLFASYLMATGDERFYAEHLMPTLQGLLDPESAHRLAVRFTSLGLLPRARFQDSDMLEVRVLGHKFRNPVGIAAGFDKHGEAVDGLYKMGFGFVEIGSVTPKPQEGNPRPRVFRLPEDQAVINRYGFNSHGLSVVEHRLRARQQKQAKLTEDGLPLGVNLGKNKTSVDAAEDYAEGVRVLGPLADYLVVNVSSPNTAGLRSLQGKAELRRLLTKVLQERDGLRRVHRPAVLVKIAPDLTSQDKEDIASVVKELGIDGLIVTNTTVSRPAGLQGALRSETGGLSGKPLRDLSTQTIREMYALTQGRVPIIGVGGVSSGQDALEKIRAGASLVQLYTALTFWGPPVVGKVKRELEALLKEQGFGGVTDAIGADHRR

Structure (SMILES) | Ki [1] [µM] | MIC (Helicobacter pylori [2]) [µg/mL] | MIC (Helicobacter pylori [3]) [µg/mL] | MIC (Helicobacter pylori [4]) [µg/mL] | MIC [5] [µg/mL]
COc1ccc(-n2nc(C(=O)NC(c3ccccc3)c3ccccc3)cc2C(=O)NCc2ccccc2)cc1 | > 50 | > 32 | – | – | –
COc1ccc(-n2nc(C(=O)NCC3CCCO3)cc2C(=O)Nc2ccc(C(=O)N3CCCC3)cc2)cc1 (centres undefined) | > 50 | > 32 | – | – | –
COc1ccc(-n2nc(C(=O)NCc3ccccc3)cc2C(=O)Nc2ccc(C(=O)N3CCCC3)cc2)cc1 | > 50 | 3 (≈ 5.73 µM) | > 64 | > 64 | 3 (≈ 5.73 µM)
CC(C)CNC(=O)c1cc(C(=O)NCc2ccccc2)nn1-c1ccc(Cl)cc1 | > 50 | > 64 | – | – | –
O=C(NCc1cccnc1)c1cc(C(=O)Nc2ccccc2)n(-c2ccc(Cl)cc2)n1 | > 50 | 0.25 (≈ 0.579 µM) | – | – | –
Cc1ccc(CNC(=O)c2cc(C(=O)Nc3ccccc3)n(-c3ccc(Cl)cc3)n2)cc1 | > 50 | 32 (≈ 71.9 µM) | – | – | –
COc1ccc(-n2nc(C(=O)NCc3cccnc3)cc2C(=O)Nc2ccccc2)cc1 | > 50 | 0.5 (≈ 1.17 µM) | 24 (≈ 56.1 µM) | 32 (≈ 74.9 µM) | 0.5 (≈ 1.17 µM)
NC(=O)c1ccc(NC(=O)c2cc(C(=O)NCc3ccccc3)nn2-c2ccc(Cl)cc2)cc1 | > 50 | 8 (≈ 16.9 µM) | – | – | –
COc1ccc(-n2nc(C(=O)Nc3ccc(C(=O)N4CCCC4)cc3)cc2C(=O)NCc2ccccc2)cc1 | – | > 32 | – | – | –
COc1ccc(-n2nc(C(=O)NCC(C)C)cc2C(=O)Nc2ccc(C(=O)N3CCCC3)cc2)cc1 | > 50 | 64 (≈ 131 µM) | – | – | –
O=C(NCc1ccccc1)c1cc(C(=O)Nc2ccccc2)n(-c2ccc(Cl)cc2)n1 | 50 | 0.125 (≈ 0.29 µM) | – | – | –
O=C(NCc1cccnc1)c1cc(C(=O)Nc2ccc(N3CCCCC3)cc2)n(-c2ccc(Cl)cc2)n1 | > 50 | 2 (≈ 3.88 µM) | – | – | –
